Measured values reported in ChEMBL document CHEMBL1148106, “Potent cytotoxic lignans from Justicia procumbens and their effects on nitric oxide and tumor necrosis factor-alpha production in mouse macrophages” (J Nat Prod, 2002).
Converted amounts (≈) assume the structure as drawn. Numbered stars: 1 amine (or outer) side, 2 acyl side, 3 side chain; on linkers, the order of the positions; unused ones are H or OH. Bridge positions count the residues as written; N and C are the ends. Square brackets hold non-standard residues; d marks the D form. Peptide text beside a SMILES is read from it. I, II: the chains in the order shown. Actinocin(1to9) = Cc1c2oc3c(C)ccc(C(=O)[*:2])c3nc-2c(C(=O)[*:1])c(N)c1=O; NMeV = CN[C@H](C(=O)O)C(C)C; Sar = CNCC(=O)O

Key:
HepG2 = experiment: Cytotoxicity against human HepG2 cells by MTT assay; assay type: functional; details: read-out: ED50 (the source's name)
Outline: (§1)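 Human lines from ATCC grown in DMEM with 10% FBS, 2 mM L-glutamine, penicillin and streptomycin, plus 10 mM HEPES pH 7.3 for the assay. (1-3) × 10³ cells/well, 6 h attachment, then drug exposure for 6 days at 37 °C. MTT added for 4 h, cells lysed in 10% SDS/0.01 M HCl, A550 read. Death calculated as percent MTT inhibition.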

HT-29 = experiment: Cytotoxicity against human HT-29 cells by MTT assay; assay type: functional; details: read-out: ED50 (the source's name)
Outline: (§2)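 Cells grown in DMEM with 10% FBS plus antibiotics; assay medium supplemented with 10 mM HEPES pH 7.3, 37 °C CO2 incubator. (1-3) × 10³ cells/100 µL seeded, 6 h attachment, drug exposure 6 days. MTT added for 4 h at 37 °C, cells lysed in 10% SDS/0.01 M HCl, A550 read; cell death expressed as % MTT inhibition versus cell-only and medium-blank wells.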

HCT-116 = experiment: Cytotoxicity against human HCT116 cells by MTT assay; assay type: functional; details: read-out: ED50 (the source's name); outline: as §2
[1] = Cytotoxicity against human Hep3B cells by MTT assay; assay type: functional, Hep 3B2; details: read-out: ED50 (the source's name); outline: as §1
Ca-Ski = experiment: Cytotoxicity against human CaSKi cells by MTT assay; assay type: functional; details: read-out: ED50 (the source's name); outline: as §1
SiHa = experiment: Cytotoxicity against human SiHa cells by MTT assay; assay type: functional; details: for EC50: Homo sapiens, SiHa, read-out: ED50 (the source's name); outline: as §1
[2] = Cytotoxicity against human MCF7-ras cells by MTT assay; assay type: functional; details: read-out: ED50 (the source's name); outline: as §2
RAW264.7 [3] = experiment: Antiinflammatory activity in LPS-stimulated mouse RAW264.7 cells assessed as effect on TNFalpha formation at 0.3 uM pretreated 1 hr before LPS challenge measured after 24 hrs; assay type: functional
Outline: (§3)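 Medium from RAW 264.7 macrophages (2 × 10⁵ cells/well, adhered overnight) pretreated 1 h at 37 °C with drug or 0.5% DMSO vehicle and then given 1 µg/mL LPS (E. coli 0111:B4) for 24 h. Supernatant stored at -70 °C, and TNF-α quantified by ELISA kit per manufacturer. Mean ± SEM, n = 3.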

[4] = Cytotoxicity against mouse 212 cells by MTT assay; assay type: functional; details: read-out: ED50 (the source's name)
Outline: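 Ha-ras-inducible NIH/3T3-derived 212 cells maintained in MEM alpha with 10% FBS and antibiotics, with 10 mM HEPES pH 7.3 added for the assay. Seeded at (1-3) × 10³ cells/well, allowed 6 h to attach, then exposed to drug 6 days at 37 °C. MTT pulse 4 h, SDS/HCl lysis, absorbance at 550 nm. Cell death expressed as percent MTT inhibition.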

MCF7 = experiment: Cytotoxicity against human MCF7 cells by MTT assay; assay type: functional; details: read-out: ED50 (the source's name); outline: as §2
RAW264.7 [5] = experiment: Antiinflammatory activity in LPS-stimulated mouse RAW264.7 cells assessed as effect on NO production at 0.3 uM pretreated 1 hr before LPS challenge measured after 24 hrs; assay type: functional
Outline: (§4)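 RAW 264.7 cells in DMEM with 10% FBS and antibiotics, 2 × 10⁵ cells/well, adhered overnight. Pretreated 1 h at 37 °C with drug or vehicle (final DMSO 0.5%), then stimulated with 1 µg/mL E. coli 0111:B4 LPS for 24 h. Medium nitrite measured by Griess reaction (sulfanilamide, HCl, naphthylethylenediamine, 10 min room temperature, A550) against a NaNO2 standard curve. Mean ± SEM, n = 3.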

RAW264.7 [6] = experiment: Antiinflammatory activity in LPS-stimulated mouse RAW264.7 cells assessed as effect on TNFalpha formation at 0.1 uM pretreated 1 hr before LPS challenge measured after 24 hrs; assay type: functional; outline: as §3
RAW264.7 [7] = experiment: Antiinflammatory activity in LPS-stimulated mouse RAW264.7 cells assessed as effect on NO production at 1 uM pretreated 1 hr before LPS challenge measured after 24 hrs; assay type: functional; outline: as §4
RAW264.7 [8] = experiment: Antiinflammatory activity in LPS-stimulated mouse RAW264.7 cells assessed as effect on TNFalpha formation pretreated 1 hr before LPS challenge measured after 24 hrs; assay type: functional, cell-based; outline: as §3
RAW264.7 [9] = experiment: Antiinflammatory activity in LPS-stimulated mouse RAW264.7 cells assessed as effect on TNFalpha formation at 30 uM pretreated 1 hr before LPS challenge measured after 24 hrs; assay type: functional; outline: as §3
RAW264.7 [10] = experiment: Antiinflammatory activity in LPS-stimulated mouse RAW264.7 cells assessed as effect on NO production at 30 uM pretreated 1 hr before LPS challenge measured after 24 hrs; assay type: functional; outline: as §4
RAW264.7 [11] = experiment: Antiinflammatory activity in LPS-stimulated mouse RAW264.7 cells assessed as effect on NO production at 10 uM pretreated 1 hr before LPS challenge measured after 24 hrs; assay type: functional; outline: as §4
RAW264.7 [12] = experiment: Antiinflammatory activity in LPS-stimulated mouse RAW264.7 cells assessed as effect on NO production at 3 uM pretreated 1 hr before LPS challenge measured after 24 hrs; assay type: functional
Outline: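 RAW 264.7 cells at 2 × 10⁵ per well in DMEM/10% FBS, adhered overnight. Pretreated 1 h at 37 °C with drug or vehicle (DMSO fixed at 0.5% final), then LPS (E. coli 0111:B4) 1 µg/mL for 24 h. Medium nitrite measured by Griess reaction (10 min RT, A550) against NaNO2 standard curve; mean ± SEM, n = 3, compared with control.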

RAW264.7 [13] = experiment: Antiinflammatory activity in LPS-stimulated mouse RAW264.7 cells assessed as effect on NO production pretreated 1 hr before LPS challenge measured after 24 hrs; assay type: functional, cell-based; outline: as §4

Row | Compound | EC50 (HepG2) | EC50 (HT-29) | EC50 (HCT-116) | EC50 [1] | EC50 [4] | inhibition at 30 µM (RAW264.7 [9]) | also measured
1 | O=c1[nH]cc(F)c(=O)[nH]1 [FLUOROURACIL] | 0.033 µg/mL (≈ 0.254 µM) | 0.074 µg/mL (≈ 0.569 µM) | 0.48 µg/mL (≈ 3.69 µM) | 0.0715 µg/mL (≈ 0.55 µM) |  |  | 
2 | Cc1c2oc3c(C)ccc(C(=O)N[C@@H]4C(=O)N[C@H](C(C)C)C(=O)N5CCC[C@H]5C(=O)N(C)CC(=O)N(C)[C@@H](C(C)C)C(=O)O[C@@H]4C)c3nc-2c(C(=O)N[C@@H]2C(=O)N[C@H](C(C)C)C(=O)N3CCC[C@H]3C(=O)N(C)CC(=O)N(C)[C@@H](C(C)C)C(=O)O[C@@H]2C)c(N)c1=O [DACTINOMYCIN] (I: T[dV]P[Sar][NMeV] / II: T[dV]P[Sar][NMeV]; ester I:1-I:C, II:1-II:C; linker I:N-II:N via Actinocin(1to9)) |  |  |  |  |  |  | EC50 (Ca-Ski): 0.0019 µg/mL (≈ 0.00151 µM); ED50 (SiHa): 8.1 ×10⁻⁴ ug/ml
3 | COc1cc2c(OC)c3c(c(-c4ccc5c(c4)OCO5)c2cc1OC)C(=O)OC3 [JUSTICIDIN A] | 0.02 µg/mL (≈ 0.0507 µM) |  |  | 0.029 µg/mL (≈ 0.0735 µM) | 0.0227 µg/mL (≈ 0.0576 µM) |  | EC50 [2]: 0.074 µg/mL (≈ 0.188 µM); inhibition at 0.3 µM (RAW264.7 [3]): -158%; EC50 (MCF7): 0.39 µg/mL (≈ 0.989 µM); inhibition at 0.3 µM (RAW264.7 [5]): 20.3%; EC50 (Ca-Ski): 0.003 µg/mL (≈ 0.00761 µM); EC50 (SiHa): 0.0074 µg/mL (≈ 0.0188 µM); inhibition at 0.1 µM (RAW264.7 [6]): -6%; inhibition at 1 µM (RAW264.7 [7]): 19.8%
4 | C[C@@H]1C[C@H]2[C@@H]3CCC4=CC(=O)C=C[C@]4(C)[C@@]3(F)[C@@H](O)C[C@]2(C)[C@@]1(O)C(=O)CO [DEXAMETHASONE] |  |  |  |  |  |  | IC50 (RAW264.7 [8]): 700 nM
5 | COc1cc2c(O[C@@H]3OC[C@](O)(CO[C@@H]4OC[C@@H](O)[C@H](O)[C@H]4O)[C@H]3O[C@H]3OC[C@@H](O)[C@@H](O[C@@H]4OC[C@](O)(CO)[C@H]4O)[C@@H]3O)c3c(c(-c4ccc5c(c4)OCO5)c2cc1OC)C(=O)OC3 |  |  |  |  |  | -26% | 
6 | COc1cc2c(O)c3c(c(-c4ccc5c(c4)OCO5)c2cc1OC)C(=O)OC3 [DIPHYLLIN] | 0.4 µg/mL (≈ 1.05 µM) | 2.5 µg/mL (≈ 6.57 µM) | 0.8 µg/mL (≈ 2.1 µM) | 3.6 µg/mL (≈ 9.46 µM) | 2.7 µg/mL (≈ 7.1 µM) | -22.2% | inhibition at 30 µM (RAW264.7 [10]): -0.5%; inhibition at 10 µM (RAW264.7 [11]): -28.4%
7 | COc1cc2c(O[C@@H]3OC[C@](O)(CO)[C@H]3O)c3c(c(-c4ccc5c(c4)OCO5)c2cc1OC)C(=O)OC3 [TUBERCULATIN] | 0.04 µg/mL (≈ 0.0781 µM) | 0.29 µg/mL (≈ 0.566 µM) | 0.28 µg/mL (≈ 0.546 µM) | 0.014 µg/mL (≈ 0.0273 µM) |  |  | EC50 [2]: 0.09 µg/mL (≈ 0.176 µM); EC50 (MCF7): 0.97 µg/mL (≈ 1.89 µM); EC50 (SiHa): 0.12 µg/mL (≈ 0.234 µM); inhibition at 3 µM (RAW264.7 [12]): 16.9%
8 | CC(=N)NCc1cccc(CN)c1 [1400W] |  |  |  |  |  |  | IC50 (RAW264.7 [13]): 3100 nM
9 | COc1cc2c(O[C@@H]3OC[C@](O)(CO[C@@H]4OC[C@@H](O)[C@H](O)[C@H]4O)[C@H]3O[C@H]3OC[C@@H](O)[C@@H](O)[C@@H]3O)c3c(c(-c4ccc5c(c4)OCO5)c2cc1OC)C(=O)OC3 |  |  |  |  |  | 18.7% | 
10 | COc1cc2c(O[C@@H]3OC[C@](O)(CO)[C@H]3O[C@H]3OC[C@@H](O)[C@@H](O)[C@@H]3O)c3c(c(-c4ccc5c(c4)OCO5)c2cc1OC)C(=O)OC3 | 3.9 µg/mL (≈ 6.05 µM) | 6.7 µg/mL (≈ 10.4 µM) |  | 3.1 µg/mL (≈ 4.81 µM) | 3.1 µg/mL (≈ 4.81 µM) |  | 
